Test results from ChEMBL document CHEMBL1142417, “Studies on quinones. Part 43: Synthesis and cytotoxic evaluation of polyoxyethylene-containing 1,4-naphthoquinones” (Bioorg Med Chem, 2008).

Legend:
MRC5 = test: Cytotoxicity against human MRC5 cells after 72 hrs by MTT assay; format: cell-based; details: MRC5, 72 h
Method in brief: (§1)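 Cells seeded at 50,000 cells/mL and treated one day later for 3 days with compound at 0 up to 100 µM, with DMSO at 1% final. Untreated cells served as controls. Growth was read by MTT reduction, in sextuplicate. IC50 is the concentration giving 50% growth reduction. Media: AGS in Ham F-12; MRC-5, SK-MES-1 and J82 in MEM; all with 10% FBS at 37 °C and 5% CO2.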

J82 = test: Antitumor against human J82 cells after 72 hrs by MTT assay; format: functional, cell-based; details: J82, 72 h; method in brief: as §1
AGS = test: Antitumor against human AGS cells after 72 hrs by MTT assay; format: functional, cell-based; method in brief: as §1
HL-60 = test: Antitumor against human HL60 cells after 72 hrs by MTT assay; format: functional, cell-based; details: HL-60, 72 h
Method in brief: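 HL-60 leukemia cells kept in RPMI with 1 mM pyruvate and 10% heat-inactivated FBS at 37 °C and 5% CO2. They were plated at 50,000 cells/mL and exposed from day 1 for 3 days to compound at 0 up to 100 µM, with DMSO at 1% final. Untreated cells served as controls. Readout was MTT reduction in sextuplicate. IC50 is 50% growth reduction.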

SK-MES-1 = test: Antitumor against human SK-MES1 cells after 72 hrs by MTT assay; format: functional, cell-based; details: SK-MES-1, 72 h; method in brief: as §1

## O=C1C(Cl)=C(OCCOCCOC2=C(Cl)C(=O)c3ccccc3C2=O)C(=O)c2ccccc21
MRC5
  IC50: 7.3 µM
J82
  IC50: 26.6 µM
AGS
  IC50: 11 µM
HL-60
  IC50: 1900 nM
SK-MES-1
  IC50: 16.1 µM

## O=C1C(Cl)=C(OCCOCCOCCOCCOC2=C(Cl)C(=O)c3ccccc3C2=O)C(=O)c2ccccc21
MRC5
  IC50: 55.8 µM
J82
  IC50: 33.9 µM
AGS
  IC50: 54.8 µM
HL-60
  IC50: 89500 nM
SK-MES-1
  IC50: 12.2 µM

## COCCOC1=C(Cl)C(=O)c2ccccc2C1=O
MRC5
  IC50: 3.5 µM
J82
  IC50: 19.4 µM
AGS
  IC50: 9.9 µM
HL-60
  IC50: 1700 nM
SK-MES-1
  IC50: 16.7 µM

## O=C1C2=C(OCCOCCOCCO2)C(=O)c2ccccc21
MRC5
  IC50: 10.1 µM
J82
  IC50: 19.8 µM
AGS
  IC50: 17.5 µM
HL-60
  IC50: 2600 nM
SK-MES-1
  IC50: 7.9 µM

## O=C1C2=C(OCCOCCO2)C(=O)c2ccccc21
MRC5
  IC50: 95.2 µM
J82
  IC50: 39.6 µM
AGS
  IC50: 63.2 µM
HL-60
  IC50: 21400 nM
SK-MES-1
  IC50: 16.4 µM

## O=C1C2=C(OCCO2)C(=O)c2ccccc21
MRC5
  IC50: 22.9 µM
J82
  IC50: 22.3 µM
AGS
  IC50: 19.5 µM
HL-60
  IC50: 20100 nM
SK-MES-1
  IC50: 8.3 µM

## O=C1C(Cl)=C(OCCOCCOCCOC2=C(Cl)C(=O)c3ccccc3C2=O)C(=O)c2ccccc21
MRC5
  IC50: 4 µM
J82
  IC50: 8.6 µM
AGS
  IC50: 5.2 µM
HL-60
  IC50: 1300 nM
SK-MES-1
  IC50: 7.1 µM

## COC1=C(Cl)C(=O)c2ccccc2C1=O
MRC5
  IC50: 3.5 µM
J82
  IC50: 10.1 µM
AGS
  IC50: 9.1 µM
HL-60
  IC50: 1800 nM
SK-MES-1
  IC50: 11.5 µM

## COC1=C(OC)C(=O)c2ccccc2C1=O
MRC5
  IC50: 7.2 µM
J82
  IC50: 16.1 µM
AGS
  IC50: 9.1 µM
HL-60
  IC50: 8900 nM
SK-MES-1
  IC50: 5.3 µM

## COc1cc([C@@H]2c3cc4c(cc3[C@@H](O[C@@H]3O[C@@H]5CO[C@@H](C)O[C@H]5[C@H](O)[C@H]3O)[C@H]3COC(=O)[C@H]23)OCO4)cc(OC)c1O [ETOPOSIDE]
MRC5
  IC50: 3.9 µM
J82
  IC50: 2.8 µM
AGS
  IC50: 0.36 µM
HL-60
  IC50: 800 nM
SK-MES-1
  IC50: 2.5 µM
